# In PubChem BioAssay AID492951 (Molecular Libraries Program, Specialized Chemistry Center, …, 2010):
# Unmarked numbers belong to inactive results. The source made the active and inactive calls.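 The calls were made as follows: active = inhibition above 10%; inactive = the rest.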
# Molecular target: Hexokinase-4 (Homo sapiens) (UniProt P35557)
# Test: hGlck enzyme activity off-target inhibitors – biochemical, recombinant hGlck, counter-screen for TbHK1 inhibitor project (AID 492951)
# Conditions: G6PDH-coupled NADH absorbance 340 nm, at 10 µM; active compounds read high
# Summary of the method: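 Test system: recombinant human glucokinase, G6PDH-coupled; Medium: pH 7.9 TEA buffer, MgCl2, NAD+; Also added: 20 mM glucose as reaction starter, plus 1 mM ATP; Compound dosing: single final test compound dose of 10 µM; Schedule: 10 min preincubation at room temperature; Measured by: NADH formation by absorbance at 340 nm; Repeats: triplicate.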
# Hexokinase-4 (Homo sapiens), sequence (P35557 whole entry, looked up): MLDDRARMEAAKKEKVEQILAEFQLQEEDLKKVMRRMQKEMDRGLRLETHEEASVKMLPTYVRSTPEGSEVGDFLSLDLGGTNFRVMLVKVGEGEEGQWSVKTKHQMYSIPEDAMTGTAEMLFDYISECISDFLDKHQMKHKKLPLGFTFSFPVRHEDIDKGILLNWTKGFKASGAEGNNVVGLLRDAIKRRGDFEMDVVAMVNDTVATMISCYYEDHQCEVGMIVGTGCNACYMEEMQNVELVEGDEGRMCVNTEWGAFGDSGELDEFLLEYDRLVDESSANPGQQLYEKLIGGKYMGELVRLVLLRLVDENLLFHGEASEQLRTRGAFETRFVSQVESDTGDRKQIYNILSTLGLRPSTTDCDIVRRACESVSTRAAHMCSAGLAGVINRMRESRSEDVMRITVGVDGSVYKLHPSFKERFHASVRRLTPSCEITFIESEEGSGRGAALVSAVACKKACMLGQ
SMILES,inhibition,outcome
O=C1c2cccc(Br)c2SCN1c1ccccc1,5.5%,
CC(C)(C)c1ccc(C(=O)N2CCC(=O)c3ccc(Cl)cc32)cc1,,inactive
O=C(Nc1cc(Cl)ccc1C(=O)O)c1ccsc1,,inactive
O=c1c2c(Br)cccc2sn1-c1ccccc1,12.5% (active),
COC(=O)c1ccc(Cl)cc1NC(=O)c1ccccc1OC,,inactive
CCc1ccc(C(=O)Nc2cc(Cl)ccc2C(=O)O)cc1,,inactive
COc1ccc(C(=O)Nc2cc(C)ccc2C(=O)O)cc1,,inactive
O=C(Cn1sc2ccccc2c1=O)Nc1ccccc1C(F)(F)F,11.1% (active),
COc1ccc(C(=O)NC(CC(=O)O)c2ccc(Cl)cc2)cc1 (stereo not drawn),,inactive
CC1(c2ccc(C(=O)Nc3cc(Cl)ccc3C(=O)O)cc2)CC1,,inactive
O=C(Nc1cc(Cl)ccc1C(=O)O)c1ccc2c(c1)OCO2,,inactive
CCc1ccc(C(=O)Nc2cc(Br)ccc2C(=O)O)cc1,,inactive
CC(C(=O)Nc1ccccc1)n1sc2ccccc2c1=O (stereo not drawn),9.6%,
COc1ccc(S(=O)(=O)Nc2cc(Cl)ccc2C(=O)O)cc1,,inactive
CCCCCCC(=O)Nc1cc(Cl)ccc1C(=O)O,,inactive
CN(C)S(=O)(=O)c1cccc(-n2sc3ccccc3c2=O)c1,22.1% (active),
COC(=O)c1ccc(Cl)cc1NC(=O)c1ccc(Cl)cc1,,inactive
O=C(Nc1cc(Cl)ccc1C(=O)O)c1ccncc1,,inactive
CCC(C)(C)c1ccc(C(=O)Nc2cc(Cl)ccc2C(=O)O)cc1,26% (active),

SMILES,inhibition,outcome
O=C(Nc1cc(Cl)ccc1C(=O)O)c1ccc(C(F)(F)F)cc1,,inactive
O=c1c2ccc(F)cc2sn1Cc1ccccc1,56.1% (active),
O=C(O)c1ccc(Cl)cc1NC(=O)N1CCOCC1,,inactive
COc1ccc(N2C(=O)c3ccc(Cl)cc3C2=O)cc1,,inactive
O=C(Nc1cc(Cl)ccc1C(=O)O)c1ccc(C2CCC2)cc1,35.4% (active),
O=C(Cn1sc2ccccc2c1=O)Nc1cccc(F)c1,14.3% (active),
COC(=O)c1ccc(Cl)cc1NS(=O)(=O)c1ccc(OC)cc1,,inactive
COc1ccc(NC(=O)Nc2ccccc2C(=O)O)cc1,5.1%,
COc1ccc(C(=O)Nc2cc(-c3ccccc3)ccc2C(=O)O)cc1,,inactive
COc1ccc(C(=O)Nc2cc(Br)ccc2C(=O)O)cc1,,inactive
O=C(Nc1cc(Cl)ccc1C(=O)O)c1ccc2ccccc2c1,11.5% (active),
O=C(Cn1sc2ccccc2c1=O)Nc1ccc(F)cc1,1.7%,
N#Cc1ccccc1NC(=O)Cn1sc2ccccc2c1=O,10.9% (active),
O=c1c2cc(F)ccc2sn1-c1ccc(Cl)cc1,40% (active),
O=C(Cn1sc2ccccc2c1=O)Nc1cccc(C(F)(F)F)c1,9.3%,
COc1ccc(C(=O)Nc2cc(Cl)ccc2C(=O)O)cc1,7.8%,
O=c1c2cc(Br)ccc2sn1-c1ccccc1,38.4% (active),
COc1ccccc1C(=O)Nc1cc(Cl)ccc1C(=O)O,,inactive
Cc1cc(C(C#N)c2ccc(Cl)cc2)c(Cl)cc1NC(=O)c1cc(I)cc(I)c1O (stereo not drawn),24.3% (active),
